How the values were obtained:
Rattus norvegicus [1] = assay: Antiinflammatory effect in rat paw edema model following 50 mg/kg p.o. administration.; format: functional; details: route oral
Rattus norvegicus [2] = assay: Antiinflammatory effect (oral administration), on rat reversed passive Arthus reaction-induced paw edema at 5 mg/kg; format: functional
How it was run: (§1)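 Reversed passive Arthus: male Wistar rats (~150 g, n=5) were dosed orally with compound in 5% arabic gum. Paw volume was measured by plethysmograph before dosing and 2 h after antigen. % inhibition was calculated vs controls, and ED50 came from log-dose linear regression.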

Rattus norvegicus [3] = assay: Antiinflammatory effect (oral administration), on zymosan-induced rat paw edema at 25 mg/kg; format: functional
How it was run: (§2)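 Oral dosing in 5% arabic gum suspension to male Wistar rats (~150 g, n=5) 1 h before subplantar injection of 1% zymosan in saline into the hind paw. Paw volume was read by plethysmograph before dosing and 4 h after zymosan.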

Mus musculus = assay: Acute lethal toxicity (peroral administration), determined by observing the mortality for 7 days after the administration in mouse; format: organism-based; details: in vivo, po, 168 h
How it was run: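 Male dd mice of 20-25 g, three per group, given compound by mouth once. Mortality followed for 7 days, and the minimum lethal dose (MLD) was recorded in mg/kg po.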

Rattus norvegicus [4] = assay: Dose of the compound (oral administration) showing antiinflammatory effect on rat paw edema model (carrageenan-induced paw edema, CPE); format: functional
Rattus norvegicus [5] = assay: Oral dose required for antiinflammatory effect on zymosan induced rat paw edema.; format: functional; how it was run: as §2
Rattus norvegicus [6] = assay: Antiinflammatory effect of the compound(oral administration) on rat paw edema model(carrageenan-induced paw edema) at 50 mg/kg; format: functional
Rattus norvegicus [7] = assay: Dose of the compound (oral administration) showing antiinflammatory effect on rat paw edema model (reversed passive Arthus reaction-induced paw edema, RPAR); format: functional; how it was run: as §1

O=c1c2c(ncn2Cc2cccc([N+](=O)[O-])c2)c2cccnc2n1-c1ccccc1
inhibition in vivo at 50 mg/kg (Rattus norvegicus [1]): 33.1%
inhibition in vivo at 5 mg/kg (Rattus norvegicus [2]): 43.9%
inhibition in vivo at 25 mg/kg (Rattus norvegicus [3]): 35.7%

CC(O)Cn1cnc2c3cccnc3n(-c3ccccc3)c(=O)c21 (stereo not given)
MLD (Mus musculus): 300 mg/kg
ED40 (Rattus norvegicus [4]): 7.8 mg/kg
ED40 (Rattus norvegicus [5]): 4.5 mg/kg
inhibition in vivo at 5 mg/kg (Rattus norvegicus [2]): 61.8%
inhibition in vivo at 25 mg/kg (Rattus norvegicus [3]): 74.7%
inhibition in vivo at 50 mg/kg (Rattus norvegicus [6]): 48%
ED50 (Rattus norvegicus [7]): 1.9 mg/kg

Cn1cnc2c3cccnc3n(-c3ccccc3)c(=O)c21
MLD (Mus musculus): 100 mg/kg
inhibition in vivo at 5 mg/kg (Rattus norvegicus [2]): 45%
inhibition in vivo at 50 mg/kg (Rattus norvegicus [6]): 40%

O=c1c2c(ncn2CCCN2CCOCC2)c2cccnc2n1-c1ccccc1
inhibition in vivo at 5 mg/kg (Rattus norvegicus [2]): -3.5%
inhibition in vivo at 25 mg/kg (Rattus norvegicus [3]): 22.4%
inhibition in vivo at 50 mg/kg (Rattus norvegicus [6]): 9.7%

O=C(O)Cn1cnc2c3cccnc3n(-c3ccccc3)c(=O)c21
inhibition in vivo at 50 mg/kg (Rattus norvegicus [1]): 10.8%
inhibition in vivo at 5 mg/kg (Rattus norvegicus [2]): 3.3%
inhibition in vivo at 25 mg/kg (Rattus norvegicus [3]): 5.1%

CC(=O)Cn1cnc2c3cccnc3n(-c3ccccc3)c(=O)c21
MLD (Mus musculus): > 200 mg/kg
ED40 (Rattus norvegicus [4]): 40 mg/kg
ED40 (Rattus norvegicus [5]): 3.9 mg/kg
inhibition in vivo at 5 mg/kg (Rattus norvegicus [2]): 57.7%
inhibition in vivo at 25 mg/kg (Rattus norvegicus [3]): 53.7%
inhibition in vivo at 50 mg/kg (Rattus norvegicus [6]): 41.3%
ED50 (Rattus norvegicus [7]): 4.5 mg/kg

CCCCn1cnc2c3cccnc3n(-c3ccccc3)c(=O)c21
MLD (Mus musculus): 300 mg/kg
ED40 (Rattus norvegicus [4]): 15.4 mg/kg
ED40 (Rattus norvegicus [5]): 2.1 mg/kg
inhibition in vivo at 5 mg/kg (Rattus norvegicus [2]): 49.9%
inhibition in vivo at 25 mg/kg (Rattus norvegicus [3]): 55.5%
inhibition in vivo at 50 mg/kg (Rattus norvegicus [6]): 45.8%
ED50 (Rattus norvegicus [7]): 4.8 mg/kg

C=CCn1cnc2c3cccnc3n(-c3ccccc3)c(=O)c21
MLD (Mus musculus): > 300 mg/kg
ED40 (Rattus norvegicus [4]): 21.9 mg/kg
ED40 (Rattus norvegicus [5]): 2.7 mg/kg
inhibition in vivo at 5 mg/kg (Rattus norvegicus [2]): 22.7%
inhibition in vivo at 25 mg/kg (Rattus norvegicus [3]): 67.3%
inhibition in vivo at 50 mg/kg (Rattus norvegicus [6]): 67.8%

O=c1c2c(ncn2Cc2ccc([N+](=O)[O-])cc2)c2cccnc2n1-c1ccccc1
MLD (Mus musculus): > 300 mg/kg
ED40 (Rattus norvegicus [5]): 3.5 mg/kg
inhibition in vivo at 50 mg/kg (Rattus norvegicus [1]): 35.9%
inhibition in vivo at 5 mg/kg (Rattus norvegicus [2]): 22.2%
inhibition in vivo at 25 mg/kg (Rattus norvegicus [3]): 45.6%

CCn1cnc2c(=O)n(-c3ccccc3)c3ncccc3c21
MLD (Mus musculus): > 300 mg/kg
inhibition in vivo at 5 mg/kg (Rattus norvegicus [2]): 3.5%
inhibition in vivo at 25 mg/kg (Rattus norvegicus [3]): 13.5%

CC(C)n1cnc2c(=O)n(-c3ccccc3)c3ncccc3c21
MLD (Mus musculus): > 300 mg/kg
inhibition in vivo at 5 mg/kg (Rattus norvegicus [2]): 32%

O=c1c2c(ncn2C/C=C/c2ccccc2)c2cccnc2n1-c1ccccc1
MLD (Mus musculus): > 300 mg/kg
inhibition in vivo at 50 mg/kg (Rattus norvegicus [1]): 26.3%
inhibition in vivo at 5 mg/kg (Rattus norvegicus [2]): 17.5%
inhibition in vivo at 25 mg/kg (Rattus norvegicus [3]): 34.2%

CC(C)n1cnc2c3cccnc3n(-c3ccccc3)c(=O)c21
MLD (Mus musculus): 200 mg/kg
ED40 (Rattus norvegicus [5]): 12.7 mg/kg
inhibition in vivo at 50 mg/kg (Rattus norvegicus [1]): 43.1%
inhibition in vivo at 5 mg/kg (Rattus norvegicus [2]): 13.3%
inhibition in vivo at 25 mg/kg (Rattus norvegicus [3]): 62.4%

O=c1c2ncn(Cc3ccccc3)c2c2cccnc2n1-c1ccccc1
MLD (Mus musculus): > 300 mg/kg
inhibition in vivo at 5 mg/kg (Rattus norvegicus [2]): 1.5%
inhibition in vivo at 25 mg/kg (Rattus norvegicus [3]): 4.7%

CCN(CC)CCCn1cnc2c3cccnc3n(-c3ccccc3)c(=O)c21
inhibition in vivo at 50 mg/kg (Rattus norvegicus [1]): 7.2%
inhibition in vivo at 5 mg/kg (Rattus norvegicus [2]): 11.1%
inhibition in vivo at 25 mg/kg (Rattus norvegicus [3]): 17.4%

CC(c1ccccc1)n1cnc2c3cccnc3n(-c3ccccc3)c(=O)c21 (stereo not given)
MLD (Mus musculus): > 300 mg/kg
inhibition in vivo at 50 mg/kg (Rattus norvegicus [1]): 3.5%
inhibition in vivo at 5 mg/kg (Rattus norvegicus [2]): 14.9%
inhibition in vivo at 25 mg/kg (Rattus norvegicus [3]): 1.6%

COc1ccc(Cn2cnc3c4cccnc4n(-c4ccccc4)c(=O)c32)cc1
MLD (Mus musculus): > 300 mg/kg
ED40 (Rattus norvegicus [5]): 0.93 mg/kg
inhibition in vivo at 50 mg/kg (Rattus norvegicus [1]): 37.8%
inhibition in vivo at 5 mg/kg (Rattus norvegicus [2]): 59.2%
inhibition in vivo at 25 mg/kg (Rattus norvegicus [3]): 66.9%
ED50 (Rattus norvegicus [7]): 2.3 mg/kg

O=c1c2c(ncn2Cc2ccccc2)c2cccnc2n1-c1ccccc1
MLD (Mus musculus): > 300 mg/kg
ED40 (Rattus norvegicus [4]): 5.3 mg/kg
ED40 (Rattus norvegicus [5]): 0.37 mg/kg
inhibition in vivo at 5 mg/kg (Rattus norvegicus [2]): 79.7%
inhibition in vivo at 25 mg/kg (Rattus norvegicus [3]): 68.3%
inhibition in vivo at 50 mg/kg (Rattus norvegicus [6]): 63%
ED50 (Rattus norvegicus [7]): 0.47 mg/kg

Oc1c2ncnc-2c2cccnc2n1-c1ccccc1
MLD (Mus musculus): > 300 mg/kg
inhibition in vivo at 5 mg/kg (Rattus norvegicus [2]): 15.4%

O=c1c2c(ncn2Cc2ccc(Cl)cc2)c2cccnc2n1-c1ccccc1
MLD (Mus musculus): > 300 mg/kg
ED40 (Rattus norvegicus [5]): 20.3 mg/kg
inhibition in vivo at 50 mg/kg (Rattus norvegicus [1]): 21.3%
inhibition in vivo at 5 mg/kg (Rattus norvegicus [2]): 15.1%
inhibition in vivo at 25 mg/kg (Rattus norvegicus [3]): 42.8%

O=c1c2c(ncn2Cc2ccccc2Cl)c2cccnc2n1-c1ccccc1
inhibition in vivo at 50 mg/kg (Rattus norvegicus [1]): 14.9%
inhibition in vivo at 5 mg/kg (Rattus norvegicus [2]): 20.8%
inhibition in vivo at 25 mg/kg (Rattus norvegicus [3]): 27.3%

Cc1ccc(C)c(Cn2cnc3c4cccnc4n(-c4ccccc4)c(=O)c32)c1
inhibition in vivo at 50 mg/kg (Rattus norvegicus [1]): 1.2%
inhibition in vivo at 5 mg/kg (Rattus norvegicus [2]): -3.5%
inhibition in vivo at 25 mg/kg (Rattus norvegicus [3]): 10.1%

C[C@]12C=CC(=O)C=C1CC[C@@H]1[C@@H]2[C@@H](O)C[C@@]2(C)[C@H]1CC[C@]2(O)C(=O)CO [PREDNISOLONE]
MLD (Mus musculus): > 300 mg/kg
ED40 (Rattus norvegicus [4]): 4.7 mg/kg
ED40 (Rattus norvegicus [5]): 1.2 mg/kg
ED50 (Rattus norvegicus [7]): 74.2 mg/kg

Cc1ccc(Cn2cnc3c4cccnc4n(-c4ccccc4)c(=O)c32)cc1
MLD (Mus musculus): > 300 mg/kg
ED40 (Rattus norvegicus [5]): 3.5 mg/kg
inhibition in vivo at 50 mg/kg (Rattus norvegicus [1]): 39.2%
inhibition in vivo at 5 mg/kg (Rattus norvegicus [2]): 67.4%
inhibition in vivo at 25 mg/kg (Rattus norvegicus [3]): 56.2%
ED50 (Rattus norvegicus [7]): 1.9 mg/kg

Cc1nc2c3cccnc3n(-c3ccccc3)c(=O)c2n1Cc1ccccc1
inhibition in vivo at 5 mg/kg (Rattus norvegicus [2]): 6.5%
inhibition in vivo at 25 mg/kg (Rattus norvegicus [3]): 19.2%
inhibition in vivo at 50 mg/kg (Rattus norvegicus [6]): 4.7%

CCCCCCn1cnc2c3cccnc3n(-c3ccccc3)c(=O)c21
MLD (Mus musculus): > 300 mg/kg
inhibition in vivo at 5 mg/kg (Rattus norvegicus [2]): 51.1%
inhibition in vivo at 25 mg/kg (Rattus norvegicus [3]): 33.5%
inhibition in vivo at 50 mg/kg (Rattus norvegicus [6]): 35.2%
ED50 (Rattus norvegicus [7]): 4.9 mg/kg

CCOC(=O)Cn1cnc2c3cccnc3n(-c3ccccc3)c(=O)c21
inhibition in vivo at 5 mg/kg (Rattus norvegicus [2]): 9.9%
inhibition in vivo at 25 mg/kg (Rattus norvegicus [3]): 5%
inhibition in vivo at 50 mg/kg (Rattus norvegicus [6]): 23.1%

— ChEMBL document CHEMBL1126191, “New antiinflammatory agents. 2. 5-Phenyl-3H-imidazo[4,5-c][1,8]naphthyridin-4(5H)-ones: a new class of nonsteroidal antiinflammatory agents with potent activity like glucocorticoids” (J Med Chem, 1992)
